Test results taken from ChEMBL document CHEMBL4689842, “EUbOPEN Chemogenomics Library wave 1” (2021).

Tested on: Fibroblast
Assay: Multiplex assay against human fibroblast
Format: toxicity, cell-based
Procedure, shortened: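 Values for tubulin, mitochondrial-mass and membrane-permeability phenotypes are per cents of cells with healthy nuclei. These cells were identified by CellPathfinder machine-learning gating of live cells that had been stained at seeding with Hoechst33342, BioTracker Green Microtubule Cytoskeleton Dye, MitoTracker Red and Annexin V Alexa Fluor 680 and imaged on a CQ1 microscope at 37°C and 5% CO2 after compound addition. The gating first set Hoechst high-intensity objects apart from normal cells, then split normal cells into healthy, pyknosed or fragmented nuclei, and pyknosed cells into mitotic or apoptotic.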

[1] = 12 h, 1 µM, compound concentration 1 uM, replicate 1
[2] = 12 h, 1 µM, compound concentration 1 uM, replicate 2
[3] = 12 h, 10 µM, compound concentration 10 uM, replicate 1
[4] = 12 h, 10 µM, compound concentration 10 uM, replicate 2
[5] = 24 h, 1 µM, compound concentration 1 uM, replicate 1
[6] = 24 h, 1 µM, compound concentration 1 uM, replicate 2
[7] = 24 h, 10 µM, compound concentration 10 uM, replicate 1
[8] = 24 h, 10 µM, compound concentration 10 uM, replicate 2
[9] = 48 h, 1 µM, compound concentration 1 uM, replicate 1
[10] = 48 h, 1 µM, compound concentration 1 uM, replicate 2
[11] = 48 h, 10 µM, compound concentration 10 uM, replicate 1
[12] = 48 h, 10 µM, compound concentration 10 uM, replicate 2

CN(C)CC#Cc1ccc(OCCCc2sc(N3CCc4cccc(C(=O)Nc5nc6ccccc6s5)c4C3)nc2C(=O)O)c(F)c1 [A-1155463]
Population Apoptotic (%) [1]: 74%
Population Fragmented Nuclei (%) [1]: 27%
Population Healthy Nuclei (%) [1]: 44%
Population Hoechst High Intensity Objects (%) [1]: 12%
Population Membrane Permeable-Phenotype (%) [1]: 30%
Population Mitochondria Different-Phenotype (%) [1]: 9%
Population Mitotic Cells (%) [1]: 25%
Population Normal (%) [1]: 87%
Population Pyknosed Nuclei (%) [1]: 27%
Population Tubulin-Different-Phenotype (%) [1]: 46%
Total Cell Count [1]: 111
Population Apoptotic (%) [2]: 66%
Population Fragmented Nuclei (%) [2]: 39%
Population Healthy Nuclei (%) [2]: 53%
Population Hoechst High Intensity Objects (%) [2]: 4%
Population Membrane Permeable-Phenotype (%) [2]: 13%
Population Mitochondria Different-Phenotype (%) [2]: 31%
Population Mitotic Cells (%) [2]: 33%
Population Normal (%) [2]: 95%
Population Pyknosed Nuclei (%) [2]: 7%
Population Tubulin-Different-Phenotype (%) [2]: 27%
Total Cell Count [2]: 86
Population Apoptotic (%) [3]: 63%
Population Fragmented Nuclei (%) [3]: 24%
Population Healthy Nuclei (%) [3]: 41%
Population Hoechst High Intensity Objects (%) [3]: 11%
Population Membrane Permeable-Phenotype (%) [3]: 42%
Population Mitochondria Different-Phenotype (%) [3]: 4%
Population Mitotic Cells (%) [3]: 36%
Population Normal (%) [3]: 88%
Population Pyknosed Nuclei (%) [3]: 33%
Population Tubulin-Different-Phenotype (%) [3]: 74%
Total Cell Count [3]: 173
Population Apoptotic (%) [4]: 86%
Population Fragmented Nuclei (%) [4]: 33%
Population Healthy Nuclei (%) [4]: 42%
Population Hoechst High Intensity Objects (%) [4]: 5%
Population Membrane Permeable-Phenotype (%) [4]: 24%
Population Mitochondria Different-Phenotype (%) [4]: 16%
Population Mitotic Cells (%) [4]: 13%
Population Normal (%) [4]: 94%
Population Pyknosed Nuclei (%) [4]: 23%
Population Tubulin-Different-Phenotype (%) [4]: 25%
Total Cell Count [4]: 133
Population Apoptotic (%) [5]: 62%
Population Fragmented Nuclei (%) [5]: 30%
Population Healthy Nuclei (%) [5]: 33%
Population Hoechst High Intensity Objects (%) [5]: 11%
Population Membrane Permeable-Phenotype (%) [5]: 37%
Population Mitochondria Different-Phenotype (%) [5]: 7%
Population Mitotic Cells (%) [5]: 37%
Population Normal (%) [5]: 88%
Population Pyknosed Nuclei (%) [5]: 36%
Population Tubulin-Different-Phenotype (%) [5]: 50%
Total Cell Count [5]: 134
Population Apoptotic (%) [6]: 50%
Population Fragmented Nuclei (%) [6]: 36%
Population Healthy Nuclei (%) [6]: 54%
Population Hoechst High Intensity Objects (%) [6]: 7%
Population Membrane Permeable-Phenotype (%) [6]: 13%
Population Mitochondria Different-Phenotype (%) [6]: 32%
Population Mitotic Cells (%) [6]: 50%
Population Normal (%) [6]: 92%
Population Pyknosed Nuclei (%) [6]: 9%
Population Tubulin-Different-Phenotype (%) [6]: 28%
Total Cell Count [6]: 92
Population Apoptotic (%) [7]: 71%
Population Fragmented Nuclei (%) [7]: 27%
Population Healthy Nuclei (%) [7]: 50%
Population Hoechst High Intensity Objects (%) [7]: 9%
Population Membrane Permeable-Phenotype (%) [7]: 44%
Population Mitochondria Different-Phenotype (%) [7]: 2%
Population Mitotic Cells (%) [7]: 28%
Population Normal (%) [7]: 90%
Population Tubulin-Different-Phenotype (%) [7]: 76%
Total Cell Count [7]: 170
Population Apoptotic (%) [8]: 81%
Population Fragmented Nuclei (%) [8]: 32%
Population Healthy Nuclei (%) [8]: 45%
Population Hoechst High Intensity Objects (%) [8]: 10%
Population Membrane Permeable-Phenotype (%) [8]: 20%
Population Mitochondria Different-Phenotype (%) [8]: 14%
Population Mitotic Cells (%) [8]: 18%
Population Normal (%) [8]: 89%
Population Pyknosed Nuclei (%) [8]: 22%
Population Tubulin-Different-Phenotype (%) [8]: 21%
Total Cell Count [8]: 135
Population Apoptotic (%) [9]: 68%
Population Fragmented Nuclei (%) [9]: 31%
Population Healthy Nuclei (%) [9]: 34%
Population Hoechst High Intensity Objects (%) [9]: 18%
Population Membrane Permeable-Phenotype (%) [9]: 20%
Population Mitochondria Different-Phenotype (%) [9]: 3%
Population Mitotic Cells (%) [9]: 31%
Population Normal (%) [9]: 81%
Population Pyknosed Nuclei (%) [9]: 33%
Population Tubulin-Different-Phenotype (%) [9]: 56%
Total Cell Count [9]: 106
Population Apoptotic (%) [10]: 80%
Population Fragmented Nuclei (%) [10]: 35%
Population Healthy Nuclei (%) [10]: 53%
Population Hoechst High Intensity Objects (%) [10]: 11%
Population Membrane Permeable-Phenotype (%) [10]: 28%
Population Mitochondria Different-Phenotype (%) [10]: 6%
Population Mitotic Cells (%) [10]: 20%
Population Normal (%) [10]: 88%
Population Pyknosed Nuclei (%) [10]: 10%
Population Tubulin-Different-Phenotype (%) [10]: 44%
Total Cell Count [10]: 105
Population Apoptotic (%) [11]: 66%
Population Fragmented Nuclei (%) [11]: 38%
Population Healthy Nuclei (%) [11]: 39%
Population Hoechst High Intensity Objects (%) [11]: 10%
Population Membrane Permeable-Phenotype (%) [11]: 50%
Population Mitochondria Different-Phenotype (%) [11]: 10%
Population Mitotic Cells (%) [11]: 33%
Population Normal (%) [11]: 89%
Population Pyknosed Nuclei (%) [11]: 22%
Population Tubulin-Different-Phenotype (%) [11]: 81%
Total Cell Count [11]: 135
Population Apoptotic (%) [12]: 95%
Population Fragmented Nuclei (%) [12]: 25%
Population Healthy Nuclei (%) [12]: 57%
Population Hoechst High Intensity Objects (%) [12]: 14%
Population Membrane Permeable-Phenotype (%) [12]: 35%
Population Mitochondria Different-Phenotype (%) [12]: 9%
Population Mitotic Cells (%) [12]: 4%
Population Normal (%) [12]: 85%
Population Pyknosed Nuclei (%) [12]: 17%
Population Tubulin-Different-Phenotype (%) [12]: 74%
Total Cell Count [12]: 145

CC(C)NCC(O)COc1ccc(CCOCC2CC2)cc1.Cl (centres undefined) [BETAXOLOL HYDROCHLORIDE]
Population Apoptotic (%) [1]: 41%
Population Fragmented Nuclei (%) [1]: 22%
Population Healthy Nuclei (%) [1]: 47%
Population Hoechst High Intensity Objects (%) [1]: 4%
Population Membrane Permeable-Phenotype (%) [1]: 23%
Population Mitochondria Different-Phenotype (%) [1]: 2%
Population Mitotic Cells (%) [1]: 58%
Population Normal (%) [1]: 95%
Population Pyknosed Nuclei (%) [1]: 30%
Population Tubulin-Different-Phenotype (%) [1]: 39%
Total Cell Count [1]: 84
Population Apoptotic (%) [2]: 100%
Population Fragmented Nuclei (%) [2]: 2%
Population Healthy Nuclei (%) [2]: 95%
Population Hoechst High Intensity Objects (%) [2]: 16%
Population Membrane Permeable-Phenotype (%) [2]: 6%
Population Mitotic Cells (%) [2]: 0%
Population Normal (%) [2]: 83%
Population Pyknosed Nuclei (%) [2]: 2%
Population Tubulin-Different-Phenotype (%) [2]: 9%
Total Cell Count [2]: 55
Population Apoptotic (%) [3]: 67%
Population Fragmented Nuclei (%) [3]: 17%
Population Healthy Nuclei (%) [3]: 55%
Population Hoechst High Intensity Objects (%) [3]: 16%
Population Membrane Permeable-Phenotype (%) [3]: 10%
Population Mitochondria Different-Phenotype (%) [3]: 17%
Population Mitotic Cells (%) [3]: 32%
Population Normal (%) [3]: 83%
Population Pyknosed Nuclei (%) [3]: 26%
Population Tubulin-Different-Phenotype (%) [3]: 58%
Total Cell Count [3]: 125
Population Apoptotic (%) [4]: 23%
Population Fragmented Nuclei (%) [4]: 9%
Population Healthy Nuclei (%) [4]: 77%
Population Hoechst High Intensity Objects (%) [4]: 7%
Population Membrane Permeable-Phenotype (%) [4]: 5%
Population Mitochondria Different-Phenotype (%) [4]: 72%
Population Mitotic Cells (%) [4]: 76%
Population Normal (%) [4]: 92%
Population Pyknosed Nuclei (%) [4]: 13%
Population Tubulin-Different-Phenotype (%) [4]: 49%
Total Cell Count [4]: 107
Population Apoptotic (%) [5]: 30%
Population Fragmented Nuclei (%) [5]: 20%
Population Healthy Nuclei (%) [5]: 55%
Population Hoechst High Intensity Objects (%) [5]: 9%
Population Membrane Permeable-Phenotype (%) [5]: 30%
Population Mitochondria Different-Phenotype (%) [5]: 4%
Population Mitotic Cells (%) [5]: 70%
Population Normal (%) [5]: 90%
Population Pyknosed Nuclei (%) [5]: 24%
Population Tubulin-Different-Phenotype (%) [5]: 34%
Total Cell Count [5]: 92
Population Apoptotic (%) [6]: 33%
Population Fragmented Nuclei (%) [6]: 3%
Population Healthy Nuclei (%) [6]: 85%
Population Hoechst High Intensity Objects (%) [6]: 5%
Population Membrane Permeable-Phenotype (%) [6]: 4%
Population Mitochondria Different-Phenotype (%) [6]: 6%
Population Mitotic Cells (%) [6]: 66%
Population Normal (%) [6]: 94%
Population Pyknosed Nuclei (%) [6]: 10%
Population Tubulin-Different-Phenotype (%) [6]: 2%
Total Cell Count [6]: 59
Population Apoptotic (%) [7]: 74%
Population Fragmented Nuclei (%) [7]: 25%
Population Healthy Nuclei (%) [7]: 50%
Population Hoechst High Intensity Objects (%) [7]: 15%
Population Membrane Permeable-Phenotype (%) [7]: 19%
Population Mitochondria Different-Phenotype (%) [7]: 21%
Population Mitotic Cells (%) [7]: 25%
Population Normal (%) [7]: 84%
Population Pyknosed Nuclei (%) [7]: 23%
Population Tubulin-Different-Phenotype (%) [7]: 64%
Total Cell Count [7]: 133
Population Apoptotic (%) [8]: 40%
Population Fragmented Nuclei (%) [8]: 7%
Population Healthy Nuclei (%) [8]: 78%
Population Hoechst High Intensity Objects (%) [8]: 5%
Population Membrane Permeable-Phenotype (%) [8]: 5%
Population Mitochondria Different-Phenotype (%) [8]: 78%
Population Mitotic Cells (%) [8]: 60%
Population Normal (%) [8]: 94%
Population Pyknosed Nuclei (%) [8]: 15%
Population Tubulin-Different-Phenotype (%) [8]: 46%
Total Cell Count [8]: 106
Population Apoptotic (%) [9]: 76%
Population Fragmented Nuclei (%) [9]: 33%
Population Healthy Nuclei (%) [9]: 50%
Population Hoechst High Intensity Objects (%) [9]: 12%
Population Membrane Permeable-Phenotype (%) [9]: 30%
Population Mitochondria Different-Phenotype (%) [9]: 4%
Population Mitotic Cells (%) [9]: 23%
Population Normal (%) [9]: 87%
Population Pyknosed Nuclei (%) [9]: 15%
Population Tubulin-Different-Phenotype (%) [9]: 45%
Total Cell Count [9]: 95
Population Apoptotic (%) [10]: 83%
Population Fragmented Nuclei (%) [10]: 27%
Population Healthy Nuclei (%) [10]: 67%
Population Membrane Permeable-Phenotype (%) [10]: 13%
Population Mitochondria Different-Phenotype (%) [10]: 1%
Population Mitotic Cells (%) [10]: 16%
Population Pyknosed Nuclei (%) [10]: 4%
Population Tubulin-Different-Phenotype (%) [10]: 35%
Total Cell Count [10]: 157
Population Apoptotic (%) [11]: 76%
Population Fragmented Nuclei (%) [11]: 41%
Population Healthy Nuclei (%) [11]: 50%
Population Hoechst High Intensity Objects (%) [11]: 24%
Population Membrane Permeable-Phenotype (%) [11]: 22%
Population Mitochondria Different-Phenotype (%) [11]: 4%
Population Mitotic Cells (%) [11]: 23%
Population Normal (%) [11]: 75%
Population Pyknosed Nuclei (%) [11]: 8%
Population Tubulin-Different-Phenotype (%) [11]: 55%
Total Cell Count [11]: 196
Population Apoptotic (%) [12]: 100%
Population Fragmented Nuclei (%) [12]: 48%
Population Hoechst High Intensity Objects (%) [12]: 20%
Population Membrane Permeable-Phenotype (%) [12]: 15%
Population Mitochondria Different-Phenotype (%) [12]: 2%
Population Mitotic Cells (%) [12]: 0%
Population Normal (%) [12]: 79%
Population Pyknosed Nuclei (%) [12]: 0%
Population Tubulin-Different-Phenotype (%) [12]: 66%
Total Cell Count [12]: 278
